Assay outcomes as filed in PubChem.
CHO-K1 Ca ag: counter-screen for M1 agonists: effect in parental CHO-K1 cells | activation, % at 3 µM | 360,000 compounds, 0.48% hits | Fluo-8 calcium fluorescence; scaled to maximal ATP response, vehicle zero; in the data active = activation above about 15%;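 note: untransfected CHO-K1 host cells lacking M1 receptor as counterscreen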
OX1R antag-1: antagonists of human orexin 1 receptor. O43613. CHO/OX1R cells, Fluo-8 calcium fluorescence, orexin A. inhibition, % at 5 µM. 330,000 compounds, 0.43% hits;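 active = inhibition above its plate's threshold, mean inhibition of all tested compounds on the plate plus 3 SD, cut at about 37% in these data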;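 note: 0% = orexin A challenge wells and 100% = SB-334867-A antagonist wells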
Target sequence (O43613 whole entry, looked up): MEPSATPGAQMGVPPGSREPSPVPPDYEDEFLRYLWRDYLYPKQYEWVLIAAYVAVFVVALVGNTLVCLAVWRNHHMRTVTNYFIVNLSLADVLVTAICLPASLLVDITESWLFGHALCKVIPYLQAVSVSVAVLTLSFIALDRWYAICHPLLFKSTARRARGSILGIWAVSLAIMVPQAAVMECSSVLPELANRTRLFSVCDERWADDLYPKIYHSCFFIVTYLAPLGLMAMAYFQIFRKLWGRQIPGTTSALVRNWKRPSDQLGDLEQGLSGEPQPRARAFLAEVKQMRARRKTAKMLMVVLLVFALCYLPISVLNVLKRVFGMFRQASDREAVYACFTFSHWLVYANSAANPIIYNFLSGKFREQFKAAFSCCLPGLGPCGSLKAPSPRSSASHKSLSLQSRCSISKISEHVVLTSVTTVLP
CHO parental Ca: counter-screen for OX1R antagonists: effect in parental CHO cells. parental CHO-K1, ATP-induced calcium, Fluo-8 fluorescence. inhibition, % at 5.6 µM. 330,000 compounds, 0.63% hits. AID 463079;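 active = inhibition above that plate's mean sample inhibition plus 3 SD, cut at about 26% in these data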;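 note: 0% = ATP-challenged DMSO wells and 100% = DMSO wells without ATP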
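Assay system – parental CHO cells · Reagent – ATP stimulus · Detection – intracellular calcium via Fluo-8 no-wash fluorescent dye · Evaluation – percent inhibition of ATP-evoked calcium rise, normalized to controls · Controls – ATP wells versus no-ATP DMSO wells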
CHO-K1 Ca antag: nonselective inhibitor or artifact in parental CHO-K1 cells; ATP-induced calcium, Fluo-8 fluorescence; inhibition, % at 3 µM; 360,000 compounds, 0.6% hits; AID 602250;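 active = inhibition above a per-plate cutoff, the plate's mean sample inhibition plus 3 SD, cut at about 24% in these data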;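 note: 0% = DMSO plus EC80 ATP and 100% = DMSO alone without ATP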
CHO-K1 Ca PAM: nonselective activator or artifact in parental CHO-K1 calcium assay. ATP EC20, Fluo-8 calcium fluorescence; 0% at ATP EC20, 100% at ATP max. activation, % at 3 µM. 360,000 compounds, 0.02% hits. AID 602247;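 active = activation above the run cutoff, the mean activation of all test compounds plus 3 SD, cut at about 40% in these data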;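 note: peak over basal fluorescence ratio in a 140 s read after ATP addition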
OX1R antag-2: blocks the human orexin 1 receptor; O43613; OX1R-expressing cells, FRET antagonist read-out; inhibition, % at 6.6 µM; 330,000 compounds, 1.8% hits; in the data active = inhibition mostly above about 38%, no sharp cut-off; inactive = mostly below about 40%;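 note: 0% = agonist challenge alone and 100% = reference antagonist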
Starred values were filed as active, the others as inactive; . = no result shown. The list is not random: actives were taken first. Their share in the collection is about 2.9%.

SMILES	CHO-K1 Ca ag	OX1R antag-1	CHO parental Ca	CHO-K1 Ca antag	CHO-K1 Ca PAM	OX1R antag-2
CCOC(=O)N1CCC(NC(=O)c2cc(C(=O)Nc3ccc(F)cc3F)ccc2CO)CC1	4	-25	-6	29*	-3	12
Cn1c(SCC(=O)N/N=C/c2ccco2)nc2ccccc21	1	-5	-14	-10	0	28
Cc1cccc(NC(=S)N2CCC(NC(=O)c3ccco3)CC2)c1	0	-6	-3	-11	16	19
COc1ccc(/C=C(/C(=O)c2ccc(Cl)cc2Cl)n2cncn2)cc1	2	-19	-17	-9	17	33
Cc1cc(C)n(C(=O)/C(C#N)=N/Nc2cc(Cl)cc(Cl)c2)n1	10	59*	75*	0	0	59*
O=C(NN=C1c2ccccc2-c2ccccc21)c1ccccc1Br	1	24	-20	-19	27	49*
COc1ccc(Cc2nnc(NC(=O)c3ccccc3Cl)s2)cc1OC	22*	-11	-9	-1	16	11
COc1ccc(S(=O)(=O)N2CCOC2CNC(=O)C(=O)NCCc2c[nH]c3ccccc23)cc1 (stereo not drawn)	6	-2	5	4	6	14
Cc1ccc2c(c1)-c1c(cnn1CC(=O)N1CCCN(Cc3ccccc3F)C1)CO2	5	-6	-5	0	7	43*
Cc1ccc(S(=O)(=O)CCC(=O)NCCN2C(=O)S/C(=C/c3ccc(F)cc3)C2=O)cc1	6	-19	-2	26*	-12	37
CCOC(=O)C1CCN(C(=O)CCNS(=O)(=O)c2ccc3c(c2)CCN3C(=O)CC)CC1	0	-10	-11	58*	-17	16
CC(=O)c1cccc(-c2ccnc3c2CC(C(=O)Nc2cccc(C(F)(F)F)c2)O3)c1 (stereo not drawn)	4	.	.	-1	4	.
O=C(/C=C/c1ccc(S(=O)(=O)N2CCOCC2)cc1)NC(CO)C(O)c1ccc([N+](=O)[O-])cc1 (stereo not drawn)	1	11	0	-10	7	6
NC(=O)c1ccc(SCC(=O)OCC(=O)N2CCN(C(=O)c3ccco3)CC2)c([N+](=O)[O-])c1	0	-8	-8	-8	1	58*
CCN(CC(O)Cn1c2ccccc2c2ccccc21)S(=O)(=O)c1ccc(C)cc1 (stereo not drawn)	1	1	-20	-6	11	11
CCCN(S(=O)(=O)c1ccccc1F)S(=O)(=O)c1ccccc1Br	0	14	-10	-9	-8	68*
S=c1[nH]nc(C2CCCCC2)n1/N=C/c1ccc(Cl)cc1	-1	-17	-15	11	-18	-4
COc1cccc(-c2nc3ccccc3s2)c1O	15*	2	3	1	18	25
OC(CNCc1ccccc1)(c1ccccc1)c1ccccc1	15*	-32	-26	-17	20	-4
Cc1onc(-c2ccccc2)c1C(=O)Nc1nnc(C(C)C)s1	0	-19	-9	0	1	8
CCCn1nc(NS(=O)(=O)c2cccc3nonc23)c2cc3cccc(C)c3nc21	5	-2	-23	-5	-13	52*
O=[N+]([O-])c1ccccc1NS(=O)(=O)c1ccccc1	0	.	.	3	-12	.
C[C@H]1CC[C@H]2C(=O)N3[C@H](c4ccccc4Br)[C@@H](C)CC[C@H]3C(=O)N2[C@@H]1c1ccccc1Br	.	39	23	.	.	75*
CCCCn1c(N)c(N(CC(C)C)C(=O)CSCC(=O)Nc2ccc(C)cc2)c(=O)[nH]c1=O	2	-5	0	-7	0	4
Cc1cc(CN(C)C(=O)c2cc(COc3ccc4ncccc4c3)on2)on1	13	11	29*	9	3	12
SMILES	CHO-K1 Ca ag	OX1R antag-1	CHO parental Ca	CHO-K1 Ca antag	CHO-K1 Ca PAM	OX1R antag-2
CCCCN1C(=O)/C(=C/C=C2/CC(C)(C)CN2C)SC1=S	38*	46*	47*	28*	2	29
N#C/C(=C\c1ccc(Cl)c([N+](=O)[O-])c1)c1ccccn1	1	-8	-20	-12	16	71*
COCC(C)NC(=O)c1cc2cccc([N+](=O)[O-])c2[nH]1 (stereo not drawn)	0	-33	-16	2	-7	35
Cc1nnc2n(c1=O)C(CS(=O)(=O)c1ccc3ccccc3c1)CS2 (stereo not drawn)	15*	-6	-12	6	11	19
CC1(C)Cc2c(sc3nc(-c4cccs4)n(N)c(=O)c23)CO1	16*	4	16	-4	-13	12
CCN(CC(=O)Nc1ccc(NC(C)=O)cc1)C(=O)COc1ccc2ccccc2c1	1	-12	-21	-5	-2	6
O=C(O)/C=C/c1ccc([N+](=O)[O-])o1	2	-2	-6	-10	16	95
CCCC(=O)Nc1nnc(Cc2ccccc2)s1	0	-24	-4	31*	-7	18
Cc1ccc(C(=O)NCC(C)(C)O)cc1	0	-5	-5	26*	-8	15
O=C(NCc1nnnn1-c1ccc(F)cc1)c1ccc([N+](=O)[O-])o1	1	-3	4	-6	7	54*
COc1cc(C(=O)NCC(=O)NCC(c2ccco2)N2CCCCC2)cc(OC)c1OC (stereo not drawn)	0	-4	-15	7	13	3
N=c1c(C(=O)NCC2CCCO2)cc2c(=O)n3ccccc3nc2n1C1CCCCC1 (stereo not drawn)	0	-9	-5	-13	1	53
Cc1nc(NC(=O)c2oc3ccccc3c2C)sc1C(=O)N(C)C	2	12	-6	-2	5	54*
Cc1ccc(S(=O)(=O)N2CCN(c3ccc(N4CCOCC4)nn3)CC2)cc1[N+](=O)[O-]	0	-8	-23	-1	-2	24
CC(C)c1cccc(C(C)C)c1NC(=O)CN1C(=O)NC2(CCCCCCC2)C1=O	-1	-19	-14	-5	0	3
COc1ccc(CCC(=O)Nc2cccc(S(=O)(=O)N3CCCC3)c2)cc1OC	2	-10	-25	-16	3	6
CCN1/C(=C/c2cc[n+](CCCS(=O)(=O)[O-])c3ccccc23)Sc2ccccc21	0	-8	1	10	1	36
O=C(CCN1C(=O)c2ccccc2C1=O)NCc1ccc(Cl)cc1	0	-22	-17	-5	-6	20
C[C@@H]1CN([C@H](C)CO)C(=O)CCCn2cc(nn2)CO[C@H]1CN(C)S(=O)(=O)c1cccs1	0	.	.	32*	-9	.
Cc1ccccc1-c1cnc(C(O)c2cc(Cl)cc(Cl)c2)[nH]1 (stereo not drawn)	2	.	.	1	4	.
